ChEMBL document CHEMBL4304739, “Discovery of 3-(Indol-5-yl)-indazole Derivatives as Novel Myeloid Differentiation Protein 2/Toll-like Receptor 4 Antagonists for Treatment of Acute Lung Injury” (J Med Chem, 2019)
pKd: −log10 of the molar value. The source made the active and inactive calls. The calls are words filed in the database; no cut-off is given here.

How the values were obtained:
Toll-like receptor 4 [1] = molecular target: T1, Toll-like receptor 4 (Homo sapiens, UniProt O00206); assay: Binding affinity to recombinant human C-terminal 10His-tagged TLR4 (Glu24 to Lys631 residues) expressed in mouse NS0 cells by surface plasmon resonance analysis
Mus musculus [2] = assay: Antiinflammatory activity in LPS-induced C57BL/6 mouse model of acute lung injury assessed as reduction in airspace inflammation at 5 to 10 mg/kg, iv pretreated for 15 mins followed by LPS stimulation and measured after 6 hrs by H and E staining-based microscopic analysis; assay type: functional, organism-based
Outline: (§1)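 Male C57BL/6 mice (18−22 g; n=8 per group). Compound in 0.1% CMC-Na given by tail vein injection 15 min before intraperitoneal LPS (20 mg/kg); controls received saline. Mice were sacrificed 6 h after LPS, and serum and lung tissue were collected.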

Toll-like receptor 4 [3] = molecular target: T1, Toll-like receptor 4; assay: Inhibition of HA-tagged/FLAG-tagged TLR4 (unknown origin) homodimerization expressed in HEK293T cells by co-immunoprecipitation method; assay type: cell-based
Outline: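 HEK293T cells co-transfected with HA- and Flag-tagged TLR4 plasmids. Compound at various concentrations or vehicle added 6 h after transfection. Lysates immunoprecipitated with protein A/G agarose and detected by immunoblot with anti-HA and anti-Flag antibodies.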

Mus musculus [4] = assay: Antiinflammatory activity in LPS-induced C57BL/6 mouse model of acute lung injury assessed as appearance of normal pulmonary lobule structure at 5 to 10 mg/kg, iv pretreated for 15 mins followed by LPS stimulation and measured after 6 hrs by H and E staining-based microscopic analysis; assay type: functional, organism-based; outline: as §1
Mus musculus [5] = assay: Antiinflammatory activity in LPS-induced C57BL/6 mouse model of acute lung injury assessed as reduction in lung injury score at 5 to 10 mg/kg, iv pretreated for 15 mins followed by LPS stimulation and measured after 6 hrs; assay type: functional, organism-based; outline: as §1
Mus musculus [6] = assay: Antiinflammatory activity in LPS-induced C57BL/6 mouse model of acute lung injury assessed as suppression of neutrophil lung infiltration by measuring reduction in MPO activity at 5 to 10 mg/kg, iv pretreated for 15 mins followed by LPS stimulation and measured after 6 hrs; assay type: functional, organism-based; outline: as §1
[7] = tested on: Tyrosine-protein kinase ABL1 (Homo sapiens), P00519 [T315I]; assay: Inhibition of human phosphorylated ABL1 T315I mutant (S229 to K512 residues) expressed in mammalian expression system at 1 uM by Kinomescan method
Outline: (§2)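 KINOMEscan competition binding screen at 1 μM compound. Results reported as % of control = (test − positive control)/(DMSO negative control − positive control) × 100, where lower values mean stronger hits.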

[8] = molecular target: RAC-alpha serine/threonine-protein kinase (Homo sapiens) (UniProt P31749); assay: Inhibition of wild-type human partial length AKT1 expressed in bacterial expression system at 1 uM by Kinomescan method; outline: as §2
[9] = molecular target: RAC-beta serine/threonine-protein kinase (Homo sapiens) (UniProt P31751); assay: Inhibition of wild-type human partial length AKT2 expressed in bacterial expression system at 1 uM by Kinomescan method; outline: as §2
[10] = molecular target: Aurora kinase A (Homo sapiens) (UniProt O14965); assay: Inhibition of wild-type human partial length AURKA (E122 to K401 residues) expressed in mammalian expression system at 1 uM by Kinomescan method
Outline: (§3)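 Binding-competition screen on the KINOMEscan platform, run by the provider, with the test compound at 1 μM. Readout is percent of control: (test signal − positive control signal)/(negative control signal − positive control signal) × 100. The DMSO negative control is set as 100% Ctrl and a control compound as 0% Ctrl. Lower values mean stronger hits.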

[11] = molecular target: Bone morphogenetic protein receptor type-2 (Homo sapiens) (UniProt Q13873); assay: Inhibition of wild-type human partial length BMPR2 (R179 to Q526 residues) expressed in mammalian expression system at 1 uM by Kinomescan method; outline: as §3
[12] = tested on: Serine/threonine-protein kinase B-raf (Homo sapiens), P15056 [V600E]; assay: Inhibition of human partial length BRAF V600E mutant (S429 to E741 residues) expressed in mammalian expression system at 1 uM by Kinomescan method; outline: as §2
[13] = molecular target: Serine/threonine-protein kinase Chk1 (Homo sapiens) (UniProt O14757); assay: Inhibition of wild-type human partial length CHEK1 (M1 to G289 residues) expressed in bacterial expression system at 1 uM by Kinomescan method; outline: as §3
[14] = tested on: Mast/stem cell growth factor receptor Kit (Homo sapiens), P10721 [D816V]; assay: Inhibition of human partial length KIT D816V mutant (I571 to D952 residues) expressed in bacterial expression system at 1 uM by Kinomescan method
Outline: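 KINOMEscan competition binding panel (98 kinases) run by the provider, compound screened once at 1 μM. Read-out is percent of control: [(test signal − positive control signal)/(negative control signal − positive control signal)] × 100. DMSO negative control sets 100% Ctrl and a control compound sets 0% Ctrl; lower values mean stronger hits.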

[15] = molecular target: MAP kinase-interacting serine/threonine-protein kinase 1 (Homo sapiens) (UniProt Q9BUB5); assay: Inhibition of wild-type human full length MKNK1 (M1 to L424 residues) expressed in mammalian expression system at 1 uM by Kinomescan method; outline: as §2
[16] = molecular target: Cyclin-dependent kinase 16 (Homo sapiens) (UniProt Q00536); assay: Inhibition of wild-type human partial length PCTK1 (G160 to A474 residues) expressed in mammalian expression system at 1 uM by Kinomescan method; outline: as §3
[17] = molecular target: 3-phosphoinositide-dependent protein kinase 1 (Homo sapiens) (UniProt O15530); assay: Inhibition of wild-type human full length PDPK1 (M1 to Q556 residues) expressed in bacterial expression system at 1 uM by Kinomescan method; outline: as §2
[18] = molecular target: Phosphatidylinositol 4,5-bisphosphate 3-kinase catalytic subunit gamma isoform (Homo sapiens) (UniProt P48736); assay: Inhibition of wild-type human partial length PIK3CG (S144 to A1102 residues) expressed in mammalian expression system at 1 uM by Kinomescan method; outline: as §3
[19] = molecular target: Serine/threonine-protein kinase pim-2 (Homo sapiens) (UniProt Q9P1W9); assay: Inhibition of wild-type human partial length PIM2 (M1 to E291 residues) expressed in bacterial expression system at 1 uM by Kinomescan method; outline: as §3
[20] = molecular target: Serine/threonine-protein kinase PLK3 (Homo sapiens) (UniProt Q9H4B4); assay: Inhibition of wild-type human partial length PLK3 (A42 to L334 residues) expressed in mammalian expression system at 1 uM by Kinomescan method; outline: as §3
[21] = molecular target: Proto-oncogene tyrosine-protein kinase Src (Homo sapiens) (UniProt P12931); assay: Inhibition of wild-type human partial length SRC (L240 to L536 residues) expressed in bacterial expression system at 1 uM by Kinomescan method
Outline: (§4)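 Single-concentration screen at 1 μM on the KINOMEscan panel (98 kinases), run by the platform provider. Results are given as percent of control: % Ctrl = [(test signal − positive control signal)/(negative control signal − positive control signal)] × 100. DMSO serves as negative control (100% Ctrl) and a control compound as positive control (0% Ctrl). Lower values mean stronger binding hits.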

[22] = molecular target: High affinity nerve growth factor receptor (Homo sapiens) (UniProt P04629); assay: Inhibition of wild-type human partial length TRKA (G475 to G790 residues) expressed in mammalian expression system at 1 uM by Kinomescan method; outline: as §4
Chain of High affinity nerve growth factor receptor (Homo sapiens) (P04629 33-796 limits assumed): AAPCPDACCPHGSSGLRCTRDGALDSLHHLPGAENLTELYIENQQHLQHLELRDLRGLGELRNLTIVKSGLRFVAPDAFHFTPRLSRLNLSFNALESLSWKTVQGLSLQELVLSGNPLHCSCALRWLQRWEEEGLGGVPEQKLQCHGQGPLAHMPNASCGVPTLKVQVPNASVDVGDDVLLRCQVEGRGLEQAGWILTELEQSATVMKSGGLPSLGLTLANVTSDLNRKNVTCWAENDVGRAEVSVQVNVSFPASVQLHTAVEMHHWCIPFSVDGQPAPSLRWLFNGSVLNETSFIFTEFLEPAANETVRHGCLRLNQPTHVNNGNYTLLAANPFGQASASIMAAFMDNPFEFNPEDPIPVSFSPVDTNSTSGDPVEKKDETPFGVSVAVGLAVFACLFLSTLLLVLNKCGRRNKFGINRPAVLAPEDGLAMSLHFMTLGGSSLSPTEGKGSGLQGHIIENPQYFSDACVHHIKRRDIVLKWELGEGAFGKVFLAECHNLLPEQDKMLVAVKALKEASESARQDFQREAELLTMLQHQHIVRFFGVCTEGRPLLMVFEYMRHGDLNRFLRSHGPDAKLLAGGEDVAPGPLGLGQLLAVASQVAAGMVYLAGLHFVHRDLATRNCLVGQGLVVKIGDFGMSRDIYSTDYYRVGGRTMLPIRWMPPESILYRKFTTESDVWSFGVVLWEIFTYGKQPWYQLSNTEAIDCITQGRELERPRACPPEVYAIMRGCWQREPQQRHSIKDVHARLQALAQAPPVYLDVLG

T1 sequence (O00206 whole entry): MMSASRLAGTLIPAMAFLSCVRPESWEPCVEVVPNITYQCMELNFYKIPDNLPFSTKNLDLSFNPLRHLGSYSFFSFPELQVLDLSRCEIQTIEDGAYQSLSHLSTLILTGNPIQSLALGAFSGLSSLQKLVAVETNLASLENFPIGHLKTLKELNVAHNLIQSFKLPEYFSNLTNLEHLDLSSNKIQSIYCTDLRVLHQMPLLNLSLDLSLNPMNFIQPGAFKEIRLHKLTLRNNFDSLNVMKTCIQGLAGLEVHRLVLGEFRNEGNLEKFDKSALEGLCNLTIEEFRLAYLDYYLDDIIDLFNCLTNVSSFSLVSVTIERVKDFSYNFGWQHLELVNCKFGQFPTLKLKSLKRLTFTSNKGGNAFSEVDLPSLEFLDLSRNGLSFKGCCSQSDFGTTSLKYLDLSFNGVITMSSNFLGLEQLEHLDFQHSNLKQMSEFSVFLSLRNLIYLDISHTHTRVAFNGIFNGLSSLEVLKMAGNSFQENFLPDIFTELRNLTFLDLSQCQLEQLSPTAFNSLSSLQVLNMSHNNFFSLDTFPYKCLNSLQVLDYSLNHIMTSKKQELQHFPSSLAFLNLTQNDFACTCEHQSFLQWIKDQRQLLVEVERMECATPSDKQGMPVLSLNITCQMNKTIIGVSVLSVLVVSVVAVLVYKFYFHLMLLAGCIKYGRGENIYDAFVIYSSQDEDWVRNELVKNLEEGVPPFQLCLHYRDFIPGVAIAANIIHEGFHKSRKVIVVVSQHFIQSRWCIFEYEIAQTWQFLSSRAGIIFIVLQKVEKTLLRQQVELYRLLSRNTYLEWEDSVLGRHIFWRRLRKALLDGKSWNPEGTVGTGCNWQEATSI
Chain of Serine/threonine-protein kinase PLK3 (Homo sapiens) (Q9H4B4 whole entry, looked up, the tested form may be a part): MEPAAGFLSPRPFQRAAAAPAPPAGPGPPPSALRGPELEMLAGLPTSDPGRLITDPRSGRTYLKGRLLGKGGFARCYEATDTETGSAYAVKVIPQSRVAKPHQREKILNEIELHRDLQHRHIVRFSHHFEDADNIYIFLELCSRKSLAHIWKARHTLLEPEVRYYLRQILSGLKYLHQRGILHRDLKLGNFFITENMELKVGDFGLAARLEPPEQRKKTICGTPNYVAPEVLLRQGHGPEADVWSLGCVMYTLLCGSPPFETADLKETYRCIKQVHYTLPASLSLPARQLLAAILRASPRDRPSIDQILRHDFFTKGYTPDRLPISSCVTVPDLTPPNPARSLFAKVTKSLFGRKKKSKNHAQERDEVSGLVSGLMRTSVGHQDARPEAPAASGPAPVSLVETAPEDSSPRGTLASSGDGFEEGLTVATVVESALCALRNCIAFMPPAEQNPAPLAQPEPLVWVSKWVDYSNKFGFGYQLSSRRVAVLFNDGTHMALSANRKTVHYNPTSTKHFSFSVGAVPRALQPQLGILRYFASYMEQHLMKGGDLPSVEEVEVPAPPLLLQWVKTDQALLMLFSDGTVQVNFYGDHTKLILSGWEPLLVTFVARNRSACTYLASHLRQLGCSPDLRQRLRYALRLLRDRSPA
Chain of Serine/threonine-protein kinase B-raf (Homo sapiens), P15056 [V600E] (P15056 whole entry V600E, the tested form may be a part): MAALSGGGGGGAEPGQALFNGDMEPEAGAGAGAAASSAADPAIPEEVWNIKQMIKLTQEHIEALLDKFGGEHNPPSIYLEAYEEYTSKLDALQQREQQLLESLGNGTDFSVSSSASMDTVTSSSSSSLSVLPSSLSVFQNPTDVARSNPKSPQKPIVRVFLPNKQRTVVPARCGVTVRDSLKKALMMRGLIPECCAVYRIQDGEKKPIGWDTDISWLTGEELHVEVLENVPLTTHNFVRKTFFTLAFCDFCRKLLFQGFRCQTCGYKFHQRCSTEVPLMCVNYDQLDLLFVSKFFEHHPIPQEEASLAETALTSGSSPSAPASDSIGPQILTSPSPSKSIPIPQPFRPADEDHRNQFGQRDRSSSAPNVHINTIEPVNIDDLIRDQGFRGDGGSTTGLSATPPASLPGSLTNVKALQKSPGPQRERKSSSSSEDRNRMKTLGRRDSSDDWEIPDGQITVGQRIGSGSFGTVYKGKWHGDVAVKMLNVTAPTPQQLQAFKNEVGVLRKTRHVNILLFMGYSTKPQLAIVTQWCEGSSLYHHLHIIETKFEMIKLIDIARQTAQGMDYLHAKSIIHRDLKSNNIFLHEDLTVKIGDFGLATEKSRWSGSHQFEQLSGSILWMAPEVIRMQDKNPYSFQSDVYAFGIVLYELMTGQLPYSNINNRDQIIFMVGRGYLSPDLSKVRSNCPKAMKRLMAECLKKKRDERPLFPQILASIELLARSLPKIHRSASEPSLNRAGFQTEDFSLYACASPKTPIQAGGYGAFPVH
Chain of Mast/stem cell growth factor receptor Kit (Homo sapiens), P10721 [D816V] (P10721 whole entry D816V, the tested form may be a part): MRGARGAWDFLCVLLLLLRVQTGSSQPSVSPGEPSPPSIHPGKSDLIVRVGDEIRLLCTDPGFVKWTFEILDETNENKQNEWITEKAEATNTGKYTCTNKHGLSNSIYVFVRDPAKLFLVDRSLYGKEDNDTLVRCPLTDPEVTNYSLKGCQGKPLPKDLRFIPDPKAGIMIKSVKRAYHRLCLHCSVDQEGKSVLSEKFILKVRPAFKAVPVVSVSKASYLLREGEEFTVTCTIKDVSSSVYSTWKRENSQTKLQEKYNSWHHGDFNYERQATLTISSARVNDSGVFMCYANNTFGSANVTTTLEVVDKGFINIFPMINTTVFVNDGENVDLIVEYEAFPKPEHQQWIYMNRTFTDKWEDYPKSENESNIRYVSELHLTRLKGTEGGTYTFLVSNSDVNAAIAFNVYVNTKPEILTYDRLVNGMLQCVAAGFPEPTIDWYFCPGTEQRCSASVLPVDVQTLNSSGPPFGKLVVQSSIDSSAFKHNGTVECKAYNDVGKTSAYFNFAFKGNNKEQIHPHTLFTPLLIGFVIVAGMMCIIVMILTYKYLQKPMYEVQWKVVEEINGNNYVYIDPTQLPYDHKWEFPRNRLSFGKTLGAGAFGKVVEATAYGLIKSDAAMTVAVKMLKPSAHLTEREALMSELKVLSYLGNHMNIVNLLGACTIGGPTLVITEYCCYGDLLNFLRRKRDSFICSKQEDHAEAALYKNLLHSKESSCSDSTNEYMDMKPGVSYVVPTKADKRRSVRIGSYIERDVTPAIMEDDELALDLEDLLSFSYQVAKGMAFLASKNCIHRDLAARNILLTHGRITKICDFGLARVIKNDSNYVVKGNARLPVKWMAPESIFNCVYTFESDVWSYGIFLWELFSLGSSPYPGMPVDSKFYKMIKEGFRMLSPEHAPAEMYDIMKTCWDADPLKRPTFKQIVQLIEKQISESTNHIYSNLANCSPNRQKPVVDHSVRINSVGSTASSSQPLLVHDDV
Chain of RAC-beta serine/threonine-protein kinase (Homo sapiens) (P31751 whole entry, the tested form may be a part): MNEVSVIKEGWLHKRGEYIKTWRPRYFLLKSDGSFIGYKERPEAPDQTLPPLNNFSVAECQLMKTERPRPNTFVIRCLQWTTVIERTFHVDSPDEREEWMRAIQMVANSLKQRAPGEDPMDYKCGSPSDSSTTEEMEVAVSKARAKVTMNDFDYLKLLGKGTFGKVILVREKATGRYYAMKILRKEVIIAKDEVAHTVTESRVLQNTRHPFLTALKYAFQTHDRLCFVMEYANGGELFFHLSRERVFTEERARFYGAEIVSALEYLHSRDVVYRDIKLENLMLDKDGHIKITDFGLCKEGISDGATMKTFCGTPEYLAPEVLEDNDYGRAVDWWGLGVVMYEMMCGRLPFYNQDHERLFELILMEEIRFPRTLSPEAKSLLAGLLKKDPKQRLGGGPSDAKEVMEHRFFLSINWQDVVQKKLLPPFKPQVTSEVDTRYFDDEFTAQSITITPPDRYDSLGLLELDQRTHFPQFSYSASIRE
Chain of 3-phosphoinositide-dependent protein kinase 1 (Homo sapiens) (O15530 whole entry, the tested form may be a part, canonical isoform): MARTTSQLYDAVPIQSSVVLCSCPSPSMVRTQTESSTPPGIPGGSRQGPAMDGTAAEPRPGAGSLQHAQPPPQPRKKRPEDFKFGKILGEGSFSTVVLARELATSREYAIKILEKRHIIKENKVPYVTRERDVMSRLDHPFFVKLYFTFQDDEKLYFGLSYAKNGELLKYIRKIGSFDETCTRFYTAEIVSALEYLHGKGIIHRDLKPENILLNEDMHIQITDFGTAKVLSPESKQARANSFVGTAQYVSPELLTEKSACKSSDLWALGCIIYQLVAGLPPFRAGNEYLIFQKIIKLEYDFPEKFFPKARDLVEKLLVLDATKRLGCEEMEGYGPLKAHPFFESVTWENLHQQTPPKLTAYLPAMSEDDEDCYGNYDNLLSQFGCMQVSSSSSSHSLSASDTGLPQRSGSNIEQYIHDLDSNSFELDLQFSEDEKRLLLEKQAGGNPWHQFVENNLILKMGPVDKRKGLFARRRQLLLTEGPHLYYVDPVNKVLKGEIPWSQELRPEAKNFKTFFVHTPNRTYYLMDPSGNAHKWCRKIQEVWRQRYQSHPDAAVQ

O=C(Nc1ccc2[nH]nc(-c3ccc4[nH]ccc4c3)c2c1)c1c(Cl)cccc1Cl was tested, and the pKd (Toll-like receptor 4 [1]) was 3.84, the Activity (Mus musculus [2]) was “Active” and the inhibition (Toll-like receptor 4 [3]) was “Active”. The Activity (Mus musculus [4]) was “Active”, the Activity (Mus musculus [5]) was “Active” and the Activity (Mus musculus [6]) was “Active”. The inhibition [7] was “inactive”, the inhibition [8] was “inactive” and the inhibition [9] was “inactive”. The inhibition [10] was “inactive”, the inhibition [11] was “inactive” and the inhibition [12] was “inactive”. For the same compound, the inhibition [13] was “inactive”, the inhibition [14] was “inactive” and the inhibition [15] was “inactive”. For the same compound, the inhibition [16] was “inactive”, the inhibition [17] was “inactive” and the inhibition [18] was “inactive”. The inhibition [19] was “inactive”, the inhibition [20] was “inactive” and the inhibition [21] was “inactive”. For the same compound, the inhibition [22] was “inactive”.
